# Screening data as filed in PubChem.
# Only some compounds are listed: those with a hit (about 3.5% of all), similar ones and a draw of the others.
# MrgX1 antagonist: human MrgX1 receptor antagonism, primary screen; actives 1.3% (n = 310,000); Q96LB2; AID 588676; B-score at 10 µM; MRGX1-HEK293 calcium flux, Fluo-4, BAM8-22 antagonism; active compounds read low;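 active means calcium-response B-score plate-corrected more than 3 library SD below zero, starting fluorescence within 5 deviations, no agonist response on first addition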;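 further: peak minus trough fluorescence over baseline after final BAM8-22 challenge near maximal dose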
# Target sequence (Q96LB2 whole entry, looked up): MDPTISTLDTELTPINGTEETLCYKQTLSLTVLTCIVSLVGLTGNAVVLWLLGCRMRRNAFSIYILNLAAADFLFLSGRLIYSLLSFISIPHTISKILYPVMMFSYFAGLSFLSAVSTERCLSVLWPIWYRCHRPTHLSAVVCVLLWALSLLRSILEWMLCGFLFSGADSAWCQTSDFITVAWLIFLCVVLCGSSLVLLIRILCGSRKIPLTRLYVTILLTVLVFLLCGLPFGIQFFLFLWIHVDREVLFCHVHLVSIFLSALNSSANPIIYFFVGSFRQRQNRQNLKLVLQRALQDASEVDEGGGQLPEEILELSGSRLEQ
# MrgX1 ag: human MrgX1 receptor agonism, primary screen | B-score at 10 µM | AID 588627 | Q96LB2 | MrgX1-HEK293 cells, Fluo-4 calcium fluorescence, agonist mode; active compounds read high | actives 0.44% (n = 310,000);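 active means calcium response B-score plate-corrected fluorescence ratio at least 3 library SD, with starting fluorescence B-score inside 5 SD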
#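 Assay system: stable human MrgX1 HEK293 cell line. Quantity: 15,000 cells per well. Schedule: cells plated overnight, dye loaded 0.5 h 37 °C, 0.5 h room temperature. Detection: Fluo-4 NW calcium-flux fluorescence, kinetic read. Read-out basis: peak-minus-minimum fluorescence over baseline, converted to B scores. Control set: positive and negative control wells on each plate.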
# RGS4 act: potentiators or activators of RGS4; HEK293 M3R/inducible RGS4, carbachol calcium flux Fluo4; active compounds read low; B-score at 10 µM; actives 0.92% (n = 310,000);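 active means B-score of the integrated calcium signal more than 4 SD below the library mean, with starting fluorescence not abnormally high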;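 further: negative B-score means reduced calcium response which marks RGS4 activation or potentiation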
#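 test system = HEK293 cells with stable M3R and inducible RGS4 | schedule = recording 10 s baseline at 1 Hz, 100 s post-agonist | technique = Fluo4-AM (2 µM) calcium-flux fluorescence, kinetic read | measure = Agonist-evoked peak-minus-minimum fluorescence over baseline, integrated ratio, B score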
# RGS4 inh: human RGS4 inhibition | B-score at 10 µM | P49798 | AID 463165 | actives 0.45% (n = 310,000) | HEK293 M3R/RGS4 inducible, Fluo-4 calcium flux; active compounds read high; triggered by carbachol at its EC20;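 active means B-score, a plate-corrected calcium signal, over three deviations above library mean, with baseline fluorescence within five deviations of library mean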;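 further: RGS4 expression induced by doxycycline in cells with stable M3 receptor; B-score is computed from the integrated fluorescence ratio over baseline after carbachol; higher B-score means a larger calcium signal and so more RGS4 inhibition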
# MrgX1 allo act: allosterically activates human MrgX1 receptor signaling | MrgX1-HEK293, Fluo-4 calcium flux, FDSS; active compounds read high | actives 0.63% (n = 310,000) | B-score at 10 µM;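 active means plate-corrected calcium response at least 3 library SD above typical, normal starting fluorescence, not activating the receptor alone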;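 further: compound read alongside a low EC10 to EC30 dose of BAM8-22 agonist; peak minus trough fluorescence over baseline measured at the second addition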
# RGS4 act valid: RGS4 activation, validation assay; shares compounds with RGS4 act; HEK293 M3R/RGS4 inducible, carbachol calcium flux Fluo4; inhibition, % at 10 µM; actives 89% (n = 1,100); AID 602282;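 active means inhibition above 3 SD of the buffer control wells, cut at about 41% in these data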;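 further: signal is the integrated peak-minus-minimum Fluo4 fluorescence over baseline ratio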
# M3R Ca counter: counter-screen for RGS4 activators: effect in non-induced cells | shares compounds with RGS4 act | HEK293 M3R non-induced RGS4, Fluo4 calcium flux; after carbachol challenge at its EC90 | inhibition, % at 10 µM | actives 82% (n = 1,100) | AID 602283;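 active means inhibition exceeding 3 SD of buffer-only control wells, cut at about 26% in these data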;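 further: percent drop in integrated peak-minus-baseline over baseline Fluo4 ratio after carbachol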
# An asterisk follows results filed as active; i = inactive; · = no result shown.
SMILES,MrgX1 antagonist,MrgX1 ag,RGS4 act,RGS4 inh,MrgX1 allo act,RGS4 act valid,M3R Ca counter
C=CCN1C(=O)C(=O)N(Cc2nc3ccccc3s2)C1=O,i,i,i,i,i,·,·
N#CC1=C2N=C(N)c3c(sc4c3CCCCC4)N2C2=C(C(=O)CCC2)C1c1ccccc1 (configuration not stated),i,i,i,i,i,·,·
S=c1[nH]nc(-c2ccc(Br)cc2)n1Cc1ccco1,i,i,-8*,i,i,93*,78*
CCc1ccc(OCC(=O)N2CCN=C2c2ccccc2)cc1,i,i,-8.6*,i,i,0,0
CC(C)c1ccc(NS(=O)(=O)c2ccc(N3C(=O)CCC3=O)cc2)cc1,i,i,i,i,i,·,·
Cc1cc(SCC(=O)c2ccccc2)n2nc(C)nc2n1,i,i,-9*,i,i,0,0
COC(=O)c1ccc(CN2CCC(Oc3ccc(C(=O)N4CCCCC4)cc3)CC2)cc1,i,i,-9.9*,i,i,92*,80*
Cc1ccc2nc(Cl)c3cc(C(=O)NCCCN4CCCC4)sc3c2c1,i,i,-7.6*,i,i,65*,40*
COC(=O)c1ccccc1NC(=O)c1cn(-c2ccc(C)c(C)c2)c(=O)c2ccccc12,i,i,-11*,i,i,76*,84*
Cc1cccc(NS(=O)(=O)c2ccc(C(=O)N3CCN(c4ccccc4O)CC3)cc2)c1C,i,i,-8.3*,i,i,85*,70*
c1ccc(CC2CCN(c3ncnc4sccc34)CC2)cc1,·,·,i,i,·,·,·
COc1ccc(/C=C2/SC(=O)N(CCC(=O)Nc3ccccc3C(=O)O)C2=S)cc1,i,i,i,i,i,·,·
CS(=O)(=O)N1CCC(C(=O)Nc2ccc(F)c(Cl)c2)CC1,i,i,-8.4*,i,i,0,0
Cc1[nH]nc2c1C(c1ccc(F)cc1)C1=C(CC(C)(C)CC1=O)N2 (configuration not stated),i,i,-9.7*,i,i,0,0
Fc1cccc(-c2cc3nc4c(c(N5CCOCC5)n3n2)CCCC4)c1,i,i,i,i,i,·,·
COC(=O)c1[nH]c2c(c1C)C(=O)CC(c1cc(OC)c(OC)c(OC)c1)C2 (configuration not stated),i,i,i,i,i,·,·
Oc1c(Cl)cc(Cl)cc1/C=N/Nc1ncc(Br)cn1,i,i,i,i,i,·,·
CO/N=C/C(c1ccc(Cl)nc1)S(=O)(=O)c1ccccc1 (configuration not stated),i,i,i,i,i,·,·
COC(=O)c1ccc(/C=C2\CCn3c2nc2cc(C(=O)O)ccc2c3=O)cc1,i,i,i,i,i,·,·
COc1cc(O)c(CC=C(C)C)c(O)c1C(=O)CCc1ccc(O)cc1,i,i,-9.3*,i,i,91*,76*
CCCNC(=O)CSc1nc2ccccc2c(=O)n1CCC,i,i,i,i,i,·,·
COc1ccc2c(c1)C=C(CN1CCC(CO)(CCc3ccccc3)CC1)CO2,i,i,-8*,i,i,80*,84*
CCN(CC)CCSc1nnc2c3cc(C)ccc3n(Cc3ccccc3)c2n1,i,i,-11*,i,i,93*,85*
CCOC(=O)C1=C(C)NC(C)=C(C(=O)OC)C1c1cccc(Cl)c1Cl (configuration not stated),i,i,i,i,i,·,·
